ChEMBL document CHEMBL4014268, “Phenolic Compounds from the Lichen Lobaria orientalis” (J Nat Prod, 2017)
The source made the active and inactive calls.

Key:
Format in all cases: functional, cell-based
[1] = tested on: HepG2; assay: Cytotoxicity against human HepG2 cells at 100 ug/ml by SRB assay
In short: (§1)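 Single-concentration screen at 100 μg/mL against four human cancer lines: HepG2 (liver hepatocellular carcinoma), MCF-7 (breast), NCI-H460 (lung) and HeLa (epithelial carcinoma). Cell viability was read by sulforhodamine B staining, with camptothecin as the positive control.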

[2] = tested on: NCI-H460; assay: Cytotoxicity against human NCI-H460 cells at 100 ug/ml by SRB assay; in short: as §1
[3] = tested on: HeLa; assay: Cytotoxicity against human HeLa cells at 100 ug/ml by SRB assay; in short: as §1
[4] = tested on: MCF7; assay: Cytotoxicity against human MCF7 cells at 100 ug/ml by SRB assay; in short: as §1

Measured: Activity

COC(=O)/C=C/c1c(OC)cc(C)c(C(=O)OC)c1Oc1c(O)c(C)c(O)c2c1[C@@H](OC)OC2=O
inactive: all assays above

Cc1cc(O)cc(OC(=O)c2c(C)cc(O)cc2O)c1
inactive: all assays above

COC(=O)c1c(C)cc(OC)c(/C=C/C(C)=O)c1Oc1c(O)c(C)c(O)c2c1[C@@H](OC)OC2=O
inactive: all assays above

COC(=O)c1c(C)cc(OC)c(CO)c1Oc1c(O)c(C)c(O)c2c1[C@@H](OC)OC2=O
inactive: all assays above

COc1cc(C)c2c(c1C=O)Oc1c(c(C)c(O)c3c1[C@@H](OC)OC3=O)OC2=O
inactive: all assays above

COc1cc(C)c2c3c1CO[C@H]1OC(=O)c4c(O)c(C)c(c(c41)O3)OC2=O
inactive: all assays above

Cc1cc(O)cc(O)c1C(=O)Oc1cc(O)cc(C)c1C(=O)O
inactive: all assays above
